The target in assay [1] is Myeloblastin (proteinase 3) (Homo sapiens) (UniProt P24158). Nature of the assay: Inhibition of human neutrophil proteinase 3 at 1.73 mM.
The target of assay [2] is T1, Neutrophil elastase (Homo sapiens) (UniProt P08246).
T1 sequence (whole entry): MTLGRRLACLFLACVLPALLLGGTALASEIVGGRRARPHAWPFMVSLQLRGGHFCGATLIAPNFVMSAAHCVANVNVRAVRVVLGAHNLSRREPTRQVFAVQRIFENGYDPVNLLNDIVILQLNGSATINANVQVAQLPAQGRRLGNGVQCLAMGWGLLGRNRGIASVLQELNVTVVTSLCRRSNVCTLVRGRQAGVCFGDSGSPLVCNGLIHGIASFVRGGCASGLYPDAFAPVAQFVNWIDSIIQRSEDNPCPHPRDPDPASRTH
Nature of the assay: Inhibition of human neutrophil elastase at 3.5 mM after 30 mins assessed as p-nitroaniline release. Put shortly:
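HNE (7.0 μM stock) preincubated 30 min at 25 °C with inhibitor in DMSO at inhibitor/enzyme ratio 500, in 0.1 M HEPES/0.5 M NaCl pH 7.25. Methoxysuccinyl-Ala-Ala-Pro-Val p-nitroanilide then added, and p-nitroaniline release followed at 410 nm for 2 min. DMSO-only control. Remaining activity = (v/v0)×100, mean of duplicate or triplicate runs.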

The next assay has as its target T2, Neutrophil elastase (Homo sapiens, UniProt P08246).
T2 sequence (P08246 whole entry): T1 sequence (whole entry)
Nature of the assay: Reversible competitive inhibition of human neutrophil elastase by Dixon plot analysis.

Calls of active or inactive are those of the source. No cut-off for these calls is given here.

The results in this text go back to ChEMBL document CHEMBL1240478, “Inhibitors of human neutrophil elastase based on a highly functionalized N-amino-4-imidazolidinone scaffold” (Eur J Med Chem, 2010).

Myeloblastin (proteinase 3) (Homo sapiens), sequence (P24158 whole entry, looked up): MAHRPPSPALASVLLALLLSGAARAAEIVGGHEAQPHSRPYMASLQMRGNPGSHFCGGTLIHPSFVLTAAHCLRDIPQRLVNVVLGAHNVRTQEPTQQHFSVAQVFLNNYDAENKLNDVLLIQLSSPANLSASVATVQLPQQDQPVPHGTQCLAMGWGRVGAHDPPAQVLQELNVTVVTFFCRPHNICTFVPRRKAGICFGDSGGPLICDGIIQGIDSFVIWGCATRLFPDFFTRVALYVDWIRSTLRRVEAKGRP

What is called inhibition is the percentage by which the read-out fell short of the control. Take `O=C(O)CCC(=O)NN1CNC(Cc2ccccc2)C1=O` (stereo not given): the inhibition in assay [1] and in assay [2] was 0% each time.
In general, Ki refers to a dissociation constant, usually derived from enzyme kinetics or from competition with a known ligand. Read a high Ki as lower affinity. For `CC(C)C[C@@H]1C(=O)N(NC(=O)[C@@H](Cc2ccccc2)NC(=O)OCc2ccccc2)CN1Cc1ccccc1` (racemic), the inhibition entry in assay [1] is “inactive”. On Neutrophil elastase, this compound showed a Ki of 7.34 µM.
`CC(C)CC1C(=O)N(N(S(C)(=O)=O)S(C)(=O)=O)CN1Cc1ccccc1` (racemic): the inhibition in assay [1] and in assay [2] was 0% each time.
Take `CC(C)CC1C(=O)N(NC(=O)CCC(=O)O)CN1Cc1ccccc1` (racemic): the inhibition in assay [1] and in assay [2] was 0% each time.
Regarding `CC(C)CC1C(=O)N(NC(=O)CCc2ccccc2)CN1Cc1ccccc1` (racemic), the inhibition in assay [1] and in assay [2] was 0% each time.
Consider `CC(C)CC1C(=O)N(NC(=O)NCCc2ccccc2)CN1Cc1ccccc1` (racemic), for which the inhibition in assay [1] and in assay [2] was 0% in each case.
In the case of `CC(C)CC1C(=O)N(NC(=O)c2ccccc2C(=O)O)CN1Cc1ccccc1` (racemic), the inhibition in assay [1] and in assay [2] was 0% in each case.
For `CCOC(=O)CNC(=O)NN1CN(Cc2ccccc2)C(CC(C)C)C1=O` (racemic), the inhibition in assay [1] and in assay [2] was 0% each time.
Turning to `CCOC(=O)CNC(=O)NN1CN(Cc2ccccc2)C(Cc2ccccc2)C1=O` (racemic), the inhibition in assay [1] and in assay [2] was 0% throughout.
Regarding `Cc1ccc(S(=O)(=O)N(N2CN(Cc3ccccc3)C(CC(C)C)C2=O)S(=O)(=O)c2ccc(C)cc2)cc1` (racemic), the inhibition in assay [1] and in assay [2] was 0% throughout.
Take `O=C(NCCc1ccccc1)NN1CN(Cc2ccccc2)C(Cc2ccccc2)C1=O` (racemic): the inhibition in assay [1] and in assay [2] was 0% throughout.
With `O=C(NCCc1ccccc1)NN1CNC(Cc2ccccc2)C1=O` (racemic), the inhibition in assay [1] and in assay [2] was 0% each time.
For `O=C(NN1CN(Cc2ccccc2)C(Cc2ccccc2)C1=O)C1CC(=O)N(Cc2ccc(F)cc2)C1` (racemic), the inhibition in assay [1] and in assay [2] was 0% throughout.
As to `O=C(NN1CN(Cc2ccccc2)C(Cc2ccccc2)C1=O)C1CC(=O)N(Cc2ccccc2)C1` (racemic), the inhibition in assay [1] and in assay [2] was 0% each time.
In the case of `O=C(NN1CN(Cc2ccccc2)C(Cc2ccccc2)C1=O)C1CC(=O)N(Cc2ccco2)C1` (racemic), the inhibition in assay [1] and in assay [2] was 0% throughout.
Consider `O=C(NN1CNC(Cc2ccccc2)C1=O)C1CC(=O)N(Cc2ccc(F)cc2)C1` (racemic), for which the inhibition in assay [1] and in assay [2] was 0% each time.
On to `O=C(NN1CNC(Cc2ccccc2)C1=O)C1CC(=O)N(Cc2ccccc2)C1` (racemic), for which the inhibition in assay [1] and in assay [2] was 0% in each case.
Consider `O=C(O)CCC(=O)NN1CN(Cc2ccccc2)C(Cc2ccccc2)C1=O` (racemic), for which the inhibition in assay [1] and in assay [2] was 0% throughout.
For the compound `O=C(O)c1ccccc1C(=O)NN1CN(Cc2ccccc2)C(Cc2ccccc2)C1=O` (racemic), the inhibition in assay [1] and in assay [2] was 0% in each case.
Turning to `O=C(O)c1ccccc1C(=O)NN1CNC(Cc2ccccc2)C1=O` (racemic), the inhibition in assay [1] and in assay [2] was 0% in each case.
